How the values were obtained:
Assay type in all cases: functional
MDA-MB-435 = test: Cytotoxicity against human MDA-MB-435 cells after 48 hrs by SRB assay; conditions: MDA-MB-435, 48 h
In short: (§1)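 Second-stage NCI-60 panel run by the NCI Developmental Therapeutics Program, covering nine tumour subpanels. Five concentrations were tested: 0.01, 0.1, 1, 10 and 100 μM. Percentage growth at each level was plotted against log10 drug concentration. GI50, TGI and LC50 were read from these dose-response curves. Subpanel MID values were divided into the full-panel MID to give selectivity ratios.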

786-0 = test: Cytotoxicity against human 786-0 cells after 48 hrs by SRB assay; conditions: 786-0, 48 h
In short: (§2)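 NCI-60 human tumour cell panel screen, second stage, run by the NCI Developmental Therapeutics Program. Compounds were tested at five concentrations (0.01, 0.1, 1, 10 and 100 μM). Percentage growth was plotted against log10 concentration for each cell line. GI50, TGI and LC50 were taken from these dose-response curves.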

[1] = Cytotoxicity against human colon cancer cells assessed as growth inhibition after 48 hrs by SRB assay; conditions: Cancer cell lines
In short: (§3)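 Values come from the NCI-60 five-dose panel (0.01–100 µM). The subpanel MID is the mean GI50 over the lines of that tumour subpanel. The selectivity ratio is the full-panel MID divided by the subpanel MID; 3–6 is rated moderate and >6 high.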

Malme-3M = test: Cytotoxicity against human MALME-3M cells after 48 hrs by SRB assay; in short: as §2
LOX IMVI = test: Cytotoxicity against human LOXIMVI cells after 48 hrs by SRB assay; in short: as §2
[2] = Cytotoxicity against human prostate cancer cells assessed as growth inhibition after 48 hrs by SRB assay; conditions: Cancer cell lines; in short: as §3
HCT-15 = test: Cytotoxicity against human HCT15 cells after 48 hrs by SRB assay; conditions: HCT-15, 48 h; in short: as §2
NCI-H460 = test: Cytotoxicity against human NCI-H460 cells after 48 hrs by SRB assay; conditions: NCI-H460, 48 h; in short: as §1
ACHN = test: Cytotoxicity against human ACHN cells after 48 hrs by SRB assay; in short: as §2
RPMI-8226 = test: Cytotoxicity against human RPMI8226 cells after 48 hrs by SRB assay; conditions: RPMI-8226, 48 h; in short: as §1
SK-MEL-2 = test: Cytotoxicity against human SK-MEL-2 cells after 48 hrs by SRB assay; conditions: SK-MEL-2, 48 h; in short: as §1
[3] = Cytotoxicity against human leukemia cells assessed as growth inhibition after 48 hrs by SRB assay; conditions: Leukemia cell; in short: as §3
[4] = Cytotoxicity against human Hs578T cells after 48 hrs by SRB assay; conditions: Hs-578T; in short: as §2
K562 = test: Cytotoxicity against human K562 cells after 48 hrs by SRB assay; conditions: K562, 48 h; in short: as §2
SR = test: Cytotoxicity against human SR cells after 48 hrs by SRB assay
In short: (§4)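 NCI-60 five-dose study run by NCI DTP at 0.01, 0.1, 1, 10 and 100 µM. Percentage growth at each level was plotted against log10 concentration for each line, and GI50, TGI and LC50 were read from the dose-response curves.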

OVCAR-5 = test: Cytotoxicity against human OVCAR5 cells after 48 hrs by SRB assay; conditions: OVCAR-5, 48 h; in short: as §1
OVCAR-4 = test: Cytotoxicity against human OVCAR4 cells after 48 hrs by SRB assay; conditions: OVCAR-4, 48 h; in short: as §1
[5] = Cytotoxicity against human breast cancer cells assessed as growth inhibition after 48 hrs by SRB assay; conditions: Cancer cell lines; in short: as §3
M14 = test: Cytotoxicity against human M14 cells after 48 hrs by SRB assay; conditions: M14, 48 h; in short: as §2
NCI-H322M = test: Cytotoxicity against human NCI-H322M cells after 48 hrs by SRB assay; in short: as §1
[6] = Cytotoxicity against human ovarian cancer cells assessed as growth inhibition after 48 hrs by SRB assay; conditions: Cancer cell lines; in short: as §3
[7] = Cytotoxicity against human renal cancer cells assessed as growth inhibition after 48 hrs by SRB assay; conditions: Cancer cell lines; in short: as §3
HT-29 = test: Cytotoxicity against human HT-29 cells after 48 hrs by SRB assay; conditions: HT-29, 48 h; in short: as §2
SK-MEL-28 = test: Cytotoxicity against human SK-MEL-28 cells after 48 hrs by SRB assay; conditions: SK-MEL-28, 48 h; in short: as §1
SNB-19 = test: Cytotoxicity against human SNB19 cells after 48 hrs by SRB assay; conditions: SNB-19, 48 h; in short: as §1
HCT-116 = test: Cytotoxicity against human HCT116 cells after 48 hrs by SRB assay; conditions: HCT-116, 48 h; in short: as §2
BT-549 = test: Cytotoxicity against human BT549 cells after 48 hrs by SRB assay; conditions: BT-549, 48 h; in short: as §2
MDA-MB-468 = test: Cytotoxicity against human MDA-MB-468 cells after 48 hrs by SRB assay; conditions: MDA-MB-468, 48 h; in short: as §1
U-251 = test: Cytotoxicity against human U251 cells after 48 hrs by SRB assay; conditions: U-251, 48 h; in short: as §4
OVCAR-8 = test: Cytotoxicity against human OVCAR8 cells after 48 hrs by SRB assay; conditions: OVCAR-8, 48 h; in short: as §1
NCI/ADR-RES = test: Cytotoxicity against human NCI/ADR-RES cells after 48 hrs by SRB assay; in short: as §1
[8] = read-out: LC50 (the source's name)

Compound: O=C1c2ccccc2C(=O)c2c1cc(Sc1ccc(F)cc1F)c1nsnc21
- GI50 (MDA-MB-435): 1.94 µM
- LC50 (MDA-MB-435): 7.07 µM
- TGI (MDA-MB-435): 3.7 µM
- GI50 (786-0): 1.85 µM
- LC50 (concentration killing 50% of cells) (786-0): 6.75 µM
- TGI (786-0): 3.53 µM
- GI50 [1]: 7.43 µM
- GI50 (Malme-3M): 3.26 µM
- LC50 (Malme-3M): 41.7 µM
- TGI (Malme-3M): 8.65 µM
- GI50 (LOX IMVI): 1.21 µM
- TGI (LOX IMVI): 2.64 µM
- CC50 (LOX IMVI; [8]): 5.77 µM
- GI50 [2]: 4.13 µM
- GI50 (HCT-15): 2.84 µM
- LC50 (HCT-15): 50 µM
- TGI (HCT-15): 12.9 µM
- GI50 (NCI-H460): 25.9 µM
- LC50 (concentration killing 50% of cells) (NCI-H460): > 100 µM
- TGI (NCI-H460): > 100 µM
- GI50 (ACHN): 1.85 µM
- LC50 (ACHN): 7.14 µM
- TGI (ACHN): 3.63 µM
- GI50 (RPMI-8226): 2.2 µM
- LC50 (RPMI-8226): 63.9 µM
- TGI (RPMI-8226): 8.08 µM
- GI50 (SK-MEL-2): 2.34 µM
- LC50 (SK-MEL-2): 9.41 µM
- TGI (SK-MEL-2): 4.69 µM
- GI50 [3]: 2.16 µM
- GI50 [4]: 2.81 µM
- LC50 [4]: > 100 µM
- TGI [4]: > 100 µM
- GI50 (K562): 3.32 µM
- LC50 (K562): 68.4 µM
- TGI (K562): 11.8 µM
- GI50 (SR): 2.97 µM
- LC50 (SR): 52.7 µM
- TGI (SR): 9.06 µM
- GI50 (OVCAR-5): 8.18 µM
- LC50 (OVCAR-5): 63.3 µM
- TGI (OVCAR-5): 24 µM
- GI50 (OVCAR-4): 0.34 µM
- LC50 (OVCAR-4): 4.18 µM
- TGI (OVCAR-4): 1.38 µM
- GI50 [5]: 1.77 µM
- GI50 (M14): 3.72 µM
- LC50 (M14): 43 µM
- TGI (M14): 15.8 µM
- GI50 (NCI-H322M): 96.5 µM
- LC50 (concentration causing 50% net cell kill) (NCI-H322M): > 100 µM
- TGI (NCI-H322M): > 100 µM
- GI50 [6]: 2.7 µM
- GI50 [7]: 2.53 µM
- GI50 (HT-29): 8.72 µM
- LC50 (HT-29): > 100 µM
- TGI (HT-29): 36.3 µM
- GI50 (SK-MEL-28): 1.87 µM
- TGI (SK-MEL-28): 3.81 µM
- CC50 (SK-MEL-28; [8]): 7.75 µM
- GI50 (SNB-19): 13.9 µM
- LC50 (SNB-19): 68.6 µM
- TGI (SNB-19): 30.9 µM
- GI50 (HCT-116): 1.55 µM
- TGI (HCT-116): 3.22 µM
- CC50 (HCT-116; [8]): 6.69 µM
- GI50 (BT-549): 3.99 µM
- LC50 (BT-549): 43 µM
- TGI (BT-549): 17.2 µM
- GI50 (MDA-MB-468): 0.45 µM
- LC50 (MDA-MB-468): 4.19 µM
- TGI (MDA-MB-468): 1.52 µM
- GI50 (U-251): 1.9 µM
- LC50 (U-251): 9.94 µM
- TGI (U-251): 4.35 µM
- GI50 (OVCAR-8): 1.58 µM
- TGI (OVCAR-8): 3.63 µM
- CC50 (OVCAR-8; [8]): 8.34 µM
- GI50 (NCI/ADR-RES): 1.74 µM
- LC50 (concentration killing 50% of cells) (NCI/ADR-RES): > 100 µM
- TGI (NCI/ADR-RES): 4.59 µM

From ChEMBL document CHEMBL3621107, “Ring fusion strategy for synthesis and lead optimization of sulfur-substituted anthra[1,2-c][1,2,5]thiadiazole-6,11-dione derivatives as promising scaffold of antitumor agents” (Eur J Med Chem, 2015)
